Kir21 block – inhibitors of mouse Kir2.1 inward-rectifier potassium channel | Inward rectifier potassium channel 2 (Mus musculus), P35561 | HEK293-Kir2.1, FluxOR thallium flux fluorescence; stronger effect = lower value | B-score at 10 µM | 0.85% of 310,000 active | AID 1672, 2009;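 active = fluorescence ratio B-score at or below minus 3 SD of library scores, with starting-brightness B-score within 2 SD, cut at about -4.2 in these data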;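 also: channel flux triggered by added potassium and thallium sulfate stimulus; B-score of peak minus minimum fluorescence over baseline after thallium stimulus; more negative B-score means stronger Kir2.1 block with less thallium influx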
Target sequence (P35561 whole entry, looked up): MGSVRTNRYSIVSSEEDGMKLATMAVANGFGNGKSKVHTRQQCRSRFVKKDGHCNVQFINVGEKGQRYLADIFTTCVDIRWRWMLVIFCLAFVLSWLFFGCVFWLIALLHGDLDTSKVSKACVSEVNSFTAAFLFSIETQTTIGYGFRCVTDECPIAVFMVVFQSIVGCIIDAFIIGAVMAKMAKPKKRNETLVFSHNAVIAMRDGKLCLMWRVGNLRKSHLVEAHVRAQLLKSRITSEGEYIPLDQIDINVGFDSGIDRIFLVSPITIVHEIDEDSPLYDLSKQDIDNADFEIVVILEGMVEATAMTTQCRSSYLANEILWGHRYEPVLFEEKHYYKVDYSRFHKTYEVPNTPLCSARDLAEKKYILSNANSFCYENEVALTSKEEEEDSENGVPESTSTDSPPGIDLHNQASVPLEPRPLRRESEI
KCNQ1 pot – potentiators or activators of KCNQ1 channel, primary screen, cell-based, thallium flux, high-throughput. Potassium voltage-gated channel subfamily KQT member 1 (Homo sapiens), P51787. CHO-K1 KCNQ1, thallium flux FluxOR fluorescence; stronger effect = higher value. B-score at 10 µM. 0.35% of 310,000 active;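 active = fluorescence ratio B-score, a plate-corrected score, at least three library SD, with initial intensity B-score within 5 SD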
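Material: CHO-K1 cells stably expressing KCNQ1. Medium: assay buffer for compound exposure, DMSO matched across wells. Reagent: K+/Tl+ depolarizing stimulus. Compound dosing: single-concentration screen. Times: 37 °C overnight plating, 90-min dark dye load, 20-min compound pretreatment. Technique: FluxOR Tl+ flux fluorescence.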
hERG protect – hERG rescue from dofetilide block, primary screen, cell-based, CHO-hERG, FluxOR thallium flux, dofetilide IC70; Voltage-gated inwardly rectifying potassium channel KCNH2 (Homo sapiens), Q12809; dofetilide IC70 present; activation (rescue from dofetilide block), less the hit threshold, % at 10 µM; 0.51% of 310,000 active; AID 1511, 2009;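 active = activation above the mean of controls blocked by dofetilide plus 5 SD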;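 also: thallium influx through hERG after potassium depolarization seen as dye fluorescence rise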
KCNK3 block – human KCNK3 channel inhibitors, primary screen, CHO cells, FluxOR thallium flux, B-score; 0.84% of 340,000 active; B-score at 10 µM; FluxOR fluorescence; stronger effect = lower value; Potassium channel subfamily K member 3 (Homo sapiens), O14649;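 active = B-score under library mean minus 4 SD, starting fluorescence ratio at most library mean plus 5 SD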;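 also: more negative B-score means stronger inhibition of thallium flux through KCNK3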
KCNQ1 inh – inhibitors of human KCNQ1 channel, primary screen, cell-based, thallium flux, high-throughput; CHO-K1 KCNQ1, FluxOR thallium flux fluorescence; stronger effect = higher value; Potassium voltage-gated channel subfamily KQT member 1 (Homo sapiens), P51787; B-score at 10 µM; 1.3% of 310,000 active;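 active = compounds whose thallium flux B-score, printed positive for inhibition, exceeds three library SD while starting fluorescence stays within three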;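 also: channel opened by potassium depolarization with thallium stimulus after 20 min compound exposure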
KCNK9 block – KCNK9 potassium channel inhibitors, primary screen, HEK293 cells, thallium flux; B-score at 10 µM; FluxOR thallium flux fluorescence; stronger effect = lower value; Potassium channel subfamily K member 9 (Homo sapiens), Q9NPC2; 1.2% of 310,000 active; AID 488922, 2010;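 active = ratio B-score over 3 SD below the library mean, with starting fluorescence within 5 SD of its mean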;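 also: negative B-score means less thallium flux so channel inhibition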
KCNK9 inh conf – KCNK9 potassium channel inhibitors, confirmation, HEK293 cells, thallium flux, duplicate; shares compounds with KCNK9 block; FluxOR thallium flux fluorescence; inhibition, % at 10 µM; 43% of 4,900 active; AID 492992, 2010;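 active = thallium signal inhibited by more than 5 SD of the compound-free buffer control wells, on both duplicate plates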;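 also: 0% = assay buffer control wells without compound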
Kir2-1 spec – mouse Kir2.1 channel inhibition, confirmation, selectivity assay for KCNK9 modulator project, cell-based, HEK293, thallium flux | shares compounds with KCNK9 block | Kir2.1 cells, FluxOR thallium flux fluorescence | inhibition, % at 10 µM | 4% of 4,900 active | AID 492993, 2010;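 active = thallium signal drop more than 5 SD beyond the mean of the no-compound control wells, seen in both duplicate plates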;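 also: signal is fluorescence rise after thallium addition divided by baseline fluorescence; plate controls were assay buffer only for no effect and full block by chlorpromazine control for full effect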
HEK293 Tl ctr – thallium flux in non-induced HEK293 cells, confirmation, counter-screen for KCNK9 inhibitor project, cell-based, second counter screen, non-induced KCNK9-HEK293. 40% of 4,900 active. AID 492997, 2010. shares compounds with KCNK9 block. FluxOR thallium flux. inhibition, % at 10 µM;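 active = thallium signal drop beyond 5 SD of the untreated control mean, on both duplicate plates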;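 also: plate controls were buffer only IC0 wells for no effect and SID17386958 at its maximal inhibitory level for full effect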
* = called active by the depositor; i = inactive; / = not tested or not shown. Most compounds without a hit are left out; they make up all but 3.7% or so of the library.

SMILES	Kir21 block	KCNQ1 pot	hERG protect	KCNK3 block	KCNQ1 inh	KCNK9 block	KCNK9 inh conf	Kir2-1 spec	HEK293 Tl ctr
c1ccc(OCCN2CCN(Cc3nc(-c4ccc5c(c4)OCO5)no3)CC2)cc1	-0.45	i	-6.0	i	i	i	i	i	i
CC(C)CCNC(=O)c1onc(CSc2ccc(F)cc2)c1C(=O)NCCC(C)C	-0.69	i	-2.5	i	7*	i	i	i	i
O=c1ccc2c(o1)/C(=C/C=C(Cl)Cl)CCC2	-0.04	i	-3.0	i	i	-12.4*	41.5%*	i	35.5%*
CCc1ccc(NC(=O)C2CCCN2c2nn3c(=O)cc(C)nc3s2)cc1 (stereo unspecified)	0.39	i	-3.0	i	i	i	/	/	/
COc1cccc(C(=O)C2CCCN(Cc3cccc(-n4cccn4)c3)C2)c1 (stereo unspecified)	-1.14	i	-14.3	i	i	i	i	i	i
Cc1ccc(C(=O)OCC(=O)N2CC(C)CC(C)C2)cc1S(=O)(=O)N1CCOCC1 (stereo unspecified)	0.17	i	-9.2	i	i	i	/	/	/
CC1CCCCN1C(=O)CN1CCC(c2nc3ccc(Cl)cc3[nH]2)CC1 (stereo unspecified)	-0.46	i	-2.5	i	i	i	/	/	/
CCOc1ccc(N2C(=O)c3cccnc3C2Nc2ccc(C)cc2)cc1 (stereo unspecified)	1.18	i	-6.6	i	i	i	i	i	i
C=CCc1ccc(OCCCOc2ccc(C)c(C)c2)c(OC)c1	-0.41	i	-11.4	i	i	i	i	i	i
COc1ccc(NC(=S)N(CCc2c(C)[nH]c3ccc(C)cc23)Cc2cccs2)cc1	2.23	i	-16.2	i	i	-9.64*	i	i	29.0%*
CCn1c(=O)c(C(C)=O)nc2ccccc21	0.2	i	-5.4	i	i	i	/	/	/
CCCCN(CC(O)COc1cccc(C)c1)CC(O)COc1cccc(C)c1 (stereo unspecified)	-2.95	i	-18.3	i	i	i	i	i	41.5%*
COC(=O)c1cc(CN2CCN(c3ccccc3C)CC2)ccc1O	-1.24	i	-15.4	i	i	i	i	i	i
COc1c(C)cc(Br)cc1C(=O)NC(=S)Nc1ccc(Cl)c(C(=O)O)c1	0.63	i	-4.8	i	i	i	i	i	i
N#Cc1ccc(OS(=O)(=O)c2ccc(-c3ccon3)s2)cc1	-1.42	i	-7.1	i	i	i	/	/	/
CC(=O)N1CCCc2cc(S(=O)(=O)N3CCCC(C(=O)N4CCN(c5cc(C)ccc5C)CC4)C3)ccc21 (stereo unspecified)	-1.6	i	-16.4	i	i	i	i	i	i
CC1CC(C)CN(C(=O)c2ccc3c(c2)N(Cc2ccccc2)CCS3)C1 (stereo unspecified)	-1.46	i	-6.8	-12*	i	-8.2*	51.0%*	i	34.0%*
O=S(=O)(CCSc1nc2ccccc2o1)c1nc2ccccc2s1	-3.5	i	-5.9	i	i	i	/	/	/
CCCc1nnc(NC(=O)CCCN2C(=O)c3ccccc3C2=O)s1	-0.21	i	-12.9	i	i	i	/	/	/
Cc1cc(C)n(CC(O)CN2c3ccccc3Sc3ccccc32)n1 (stereo unspecified)	-3.86	i	-11.2	i	6*	i	i	i	i
C=CCC1(CC=C)CCCN1C(=O)c1cc(COc2cccc(OC)c2)on1	-0.57	i	-5.1	i	i	i	i	i	i
Cc1ccc(C(=O)Nc2cccc([N+](=O)[O-])c2)cc1S(=O)(=O)Nc1ccc(NC(=O)c2ccccc2)cc1	0.51	i	-7.5	i	i	i	/	/	/
CCC(C)NCC(=O)Nc1ccc(S(N)(=O)=O)cc1 (stereo unspecified)	-0.53	i	1.2	i	i	i	/	/	/
CCCCCCCCCCCCCCCC[n+]1cccc2ccccc21	/	/	/	i	/	/	/	/	/
Cc1ccc(NC(=O)Nc2cccc([N+](=O)[O-])c2)nc1	2.01	i	-6.2	i	i	i	/	/	/
SMILES	Kir21 block	KCNQ1 pot	hERG protect	KCNK3 block	KCNQ1 inh	KCNK9 block	KCNK9 inh conf	Kir2-1 spec	HEK293 Tl ctr
COc1c(C)cc(Br)cc1C(=O)Nc1cccc(NC(=O)c2ccco2)c1	-0.29	i	-14.6	-11*	i	-10.6*	67.0%*	i	i
Clc1ccc(CSc2nccn2Cc2ccccc2)cc1	-0.01	i	-8.7	i	i	i	/	/	/
Cc1ccc(-c2ccc(SCC(=O)c3ccccc3)nn2)cc1	3.73	i	-7.4	i	i	i	/	/	/
CCC(=O)N(C(=O)CC)N1CCN(c2ccncc2S(=O)(=O)N2CCCCC2)CC1	-1.61	i	-11.3	i	i	-9.29*	42.0%*	i	42.5%*
CCn1c(CCCOc2ccc(Cl)cc2Cl)nnc1SCC(=O)Nc1cc(F)ccc1C	0.03	i	-6.0	i	i	-9.71*	57.5%*	i	30.5%*
CCC(=O)Nc1ccccc1C(=O)OC(c1ccccc1)c1ccccc1	-0.51	i	-12.3	i	i	i	/	/	/
Cc1ccc(-c2[nH]c3ccccc3c2SCCNC(=O)c2cc3ccccc3oc2=O)cc1	0.29	i	-12.4	i	6*	i	i	i	i
CCOC(=O)N1CCC(n2c(SCC(=O)NCCC3=CCCCC3)nc3ccccc3c2=O)CC1	1.83	i	-21.5	i	i	i	i	i	i
NC(=S)n1[nH]c(-c2ccc([N+](=O)[O-])cc2)c(N=Nc2ccc(O)cc2)c1=O	-1.77	i	-8.2	i	i	i	/	/	/
CCCCNC(=O)C(CC)(ONc1ccccc1C(F)(F)F)c1ccccc1 (stereo unspecified)	/	/	/	i	/	/	/	/	/

Screening data as filed in PubChem.
